Measured values gathered from unrelated publications.
Protocols differ between the studies behind these lines.
Observed: enzyme activity
Action: inhibitor
CDK2 with cyclin A: Cyclin-dependent kinase 2, with cyclin A (CDK2, Homo sapiens, UniProt P24941)
CDK2 with cyclin E: Cyclin-dependent kinase 2, with cyclin E (CDK2, Homo sapiens, UniProt P24941)

Structure (SMILES) | target | method | tested at | remaining activity
Cn1c(=O)n(-c2ccc(C(C)(C)C#N)cc2)c2c3cc(-c4cnc5ccccc5c4)ccc3ncc21 | CDK2 with cyclin A |  | 10 µM | 74%
CC(C)(O)[C@H]1CC[C@H](Nc2ccc3ncc(-c4cccc(C(F)(F)F)c4)n3n2)CC1 | CDK2 with cyclin E |  | 1 µM | 91.1%
CC(C)(C)C(=O)c1sc(NC2CCCCC2)nc1N | CDK2 with cyclin A |  | 10 µM | 13%
CC(C)(C)c1nc(-c2cccc(NS(=O)(=O)c3c(F)cccc3F)c2F)c(-c2ccnc(N)n2)s1 | Cyclin-dependent kinase 2, with cyclin E1 (CDK2, Homo sapiens, UniProt P24941) | radiometric | 1 µM | 90%
COc1cc(Cl)c(C(=O)N[C@@H](CN[C@H]2CC[C@@H](N)CC2)Cc2ccc(C#N)cc2)cc1-c1ccc(CN[C@H](C)c2ccc(C)cc2)o1 | CDK2 with cyclin A |  | 1 µM | 96%
O=C(Nc1cnn(-c2csc(C(=O)NC3COC3)c2)c1)Nc1c(F)cccc1Cl | CDK2 with cyclin E |  | 5 µM | 94.6%
COc1cc(Nc2cnc(C#N)c(O[C@H](C)CN(C)C)n2)ncc1-c1cnn(C)c1 | CDK2 with cyclin A | radiometric | 1 µM | 114%
CC(C)(C)c1nc2c(s1)c1nc(N)ncc1c1ccc(NS(=O)(=O)c3c(F)cccc3F)c(F)c12 | Cyclin-dependent kinase 2, with cyclin A2 (CDK2, Homo sapiens, UniProt P24941) | radiometric | 1 µM | 70%
Cc1sc(C(=O)NC2COC2)cc1-n1cc(NC(=O)Nc2c(F)cccc2Cl)cn1 | CDK2 with cyclin A |  | 10 µM | 98.3%
Cc1cnc(NC2CCOCC2)nc1-n1cnc(C(=O)NC(CN)c2cc(F)cc(Cl)c2)c1 (stereo not drawn) | CDK2 with cyclin E | radiometric | 1 µM | 3%
O=C(Nc1cnn(-c2csc(C(=O)NC3COC3)c2)c1)Nc1ccccc1Cl | Cyclin-dependent kinase 2, with cyclin O (CDK2, Homo sapiens, UniProt P24941) |  | 5 µM | 93.2%
Cc1ccc(Nc2nccc(N(C)c3ccc4c(C)n(C)nc4c3)n2)cc1S(N)(=O)=O | CDK2 with cyclin A |  | 0.5 µM | 96.1%
